The test system of assay [1] is patient-derived GBM neural stem cells (GNS). As to the kind of experiment: Proliferation assay, dose-response series. It is filed as cell-based, human. The conditions noted are these: for IC50: read-out: potency (IC50) toward GNS, panel of six GNS lines; for selectivity toward GNS and NS compared with fibroblasts: IC50 of BJ/IC50 of any NS or GNS with the lowest IC50, dose series 0.39–50 µM.

The subject of assay [2] is GNS, NS and BJ lines. As to the kind of experiment: Primary screen of neuroactive compounds, growth inhibition. The format is cell-based, human. The conditions noted are these: 5 µM, 5 days; hit = greater than 20% growth inhibition vs DMSO. Put shortly: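 A 680-compound neuroactive library was screened at 5 µM for 5 days against three human GNS lines, two neural stem cell (NS) lines and BJ fibroblasts. GNS and NS lines were grown as adherent serum-free monolayers. Growth inhibition was calculated relative to DMSO control; a primary hit caused >20% inhibition.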

The test system of assay [3] is adenylate cyclase. As to the kind of experiment: Forskolin-induced cAMP response in GNS. The format is cell-based, human. Particulars: G362 cells, forskolin 30 µM. A digest of the protocol: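 G362 GNS cells were stimulated with forskolin (30 µM) to activate adenylate cyclase. Forskolin was given alone or after pretreatment with a DRD4-selective agonist (30 µM). cAMP level was expressed as fold change versus control; n = 3, mean ± SEM.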

The test system of assay [4] is GNS (G411 and G362). In words: Flow cytometric cell-cycle analysis of DNA content. It is filed as cell-based, human. A digest of the protocol: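 GNS lines G411 and G362 were grown as adherent monolayers in serum-free medium. They were exposed to test compounds (DRD4 antagonists) at 10 µM or 25 µM, alongside DMSO control, for 48 hr. DNA-content cell-cycle distribution was then analysed.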
Background: In flow cytometry, cells or beads pass a laser one at a time.

The subject of assay [5] is non-NS control cells (BJ, Daoy, U-2 OS, C8-D1A). As to the kind of experiment: Proliferation assay in non-NS control cell lines. The format is cell-based. Particulars: highest concentration tested 50 µM.
The subject of assay [6] is G481. As to the kind of experiment: Combination index with TMZ. The format is cell-based, human. Particulars: in combination with TMZ. Put shortly: (§1)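 Patient-derived glioblastoma stem cell (GNS) cultures were exposed to temozolomide combined with a test compound (DRD4 antagonist). The combination index (CI) was calculated and plotted against fraction affected (Fa) to judge the interaction.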

The subject of assay [7] is G362. As to the kind of experiment: Combination index with TMZ. It is filed as cell-based, human. The conditions noted are these: in combination with TMZ. Put shortly:
as §1

In assay [8] the test system is GNS (G362 and G411). As to the kind of experiment: LC3B+ puncta immunofluorescence. The conditions noted are these: 48 hr; L-741,742 10 µM, PNU 96415E 25 µM. It is filed as cell-based, human. A digest of the protocol: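 Adherent, serum-free GNS cultures (G362, G411) were exposed for 48 hr to test compounds (DRD4 antagonists) at 10 µM or 25 µM, or DMSO. LC3B was immunostained, and cells with large LC3B+ puncta were counted (>200 cells per group). Results are the fraction of cells; n = 3, mean ± SEM, unpaired one-tailed t test.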

Assay [9] has as its system subcutaneous implanted tumor (G362). In words: Subcutaneous GNS xenograft in NSG mice. It is filed as in vivo, mouse. Particulars: 20 mg/kg intraperitoneally; for reduction of average tumor weight at the endpoint: 5 days on, 2 days off, vs vehicle.
The target of assay [10] is T1, DRD4 receptor (Homo sapiens, UniProt P21917).
T1 sequence (P21917 1-419): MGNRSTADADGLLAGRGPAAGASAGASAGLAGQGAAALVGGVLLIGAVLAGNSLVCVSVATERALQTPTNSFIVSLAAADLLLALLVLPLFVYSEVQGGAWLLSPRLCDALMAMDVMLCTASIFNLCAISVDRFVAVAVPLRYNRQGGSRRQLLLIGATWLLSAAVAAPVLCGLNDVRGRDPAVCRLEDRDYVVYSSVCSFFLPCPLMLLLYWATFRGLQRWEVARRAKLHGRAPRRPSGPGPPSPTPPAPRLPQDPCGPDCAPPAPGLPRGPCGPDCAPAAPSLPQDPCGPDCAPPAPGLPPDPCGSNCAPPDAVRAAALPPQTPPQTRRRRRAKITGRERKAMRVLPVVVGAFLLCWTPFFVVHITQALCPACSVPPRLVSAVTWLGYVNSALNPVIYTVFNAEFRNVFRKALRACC
In words: Block of forskolin-induced cAMP response by DRD4 agonist. It is filed as cell-based. Particulars: G362 cells, pretreatment 30 µM, then forskolin 30 µM.

For assay [11], the system named is G362 cells injected intracranially. As to the kind of experiment: Intracranial G362 xenograft survival in NSG mice. The format is in vivo, mouse.
Assay [12] relates to normal human NS lines (hf5205 and hf6539). As to the kind of experiment: Neuronal differentiation of normal NS. The format is cell-based. The conditions noted are these: with sequential withdrawal of EGF and FGF; VGlut1 expression.

Take PD 168568: in assay [1], the IC50 lay in the range of 25 to 50 µM.
Take `CN1CCN(CCCN2c3ccccc3Sc3ccc(C(F)(F)F)cc32)CC1` [trifluoperazine]: the primary screen result in [2] is reported as “hits”.
Consider `CCN(CC)CCOc1ccc(Cc2ccccc2)cc1` [N,N-diethyl-2-(4-(phenylmethyl)phenoxy) ethanamine], for which the “selectivity toward GNS and NS compared with fibroblasts” value (from here on “selectivity toward GNS and NS”) in assay [1] was “more than 8 fold”.
In the case of `Clc1ccc(N2CCN(Cc3c[nH]c4ncccc34)CC2)cc1` [L-745,870], the 50% inhibitory concentration (IC50) in assay [1] was in the range of 3.1 to 6.2 µM.
As for `CC(C(O)c1ccc(O)cc1)N1CCC(Cc2ccccc2)CC1.CC(C(O)c1ccc(O)cc1)N1CCC(Cc2ccccc2)CC1.O=C(O)C(O)C(O)C(=O)O` (stereo not shown) [ifenprodil tartrate], in [1], the “selectivity against GNS compared with NS” value was 8 fold; the “selectivity toward GNS and NS” value is given as “more than 8 fold”.
Regarding `CSc1ccc2c(c1)N(CCC1CCCCN1C)c1ccccc1S2` (stereo not shown) [thioridazine], the primary screen result in assay [2] is “hits”.
Turning to `CN1[C@@H]2CC[C@H]1C[C@@H](OC(=O)c1cc(Cl)cc(Cl)c1)C2` [MDL-72222], the “selectivity toward GNS and NS” value in [1] was “more than 8 fold”.
Regarding `C=C[C@@]1(C)CC(=O)[C@]2(O)[C@@]3(C)[C@@H](O)CCC(C)(C)[C@@H]3[C@H](O)[C@H](OC(C)=O)[C@@]2(C)O1` [Forskolin, forskolin], in assay [3], the “increase in cAMP concentration” value came out at 2.1 fold.
On to `O=C(NOC[C@H](O)CO)c1ccc(F)c(F)c1Nc1ccc(I)cc1F` [PD 0325901], for which, in assay [4], the cell-cycle effect result was “G0/G1 arrest”.
Turning to `Cl.Cl.Fc1ccc(N2CCN(CCC3OCCc4ccccc43)CC2)cc1` (stereo not shown) [PNU 96415E], in assay [1], the “selectivity against GNS compared with NS” value is given as 8 fold; the “selectivity toward GNS and NS” value is reported as “more than 8 fold”; the IC50 turned out to be 6.25 µM. The “sensitivity of non-NS control cells” value in [5] is “not sensitive even at the highest concentration tested”. Further, the “lowest combination index (CI) value” in [6] is given as 0.32. Further, the “lowest combination index (CI) value” in [7] worked out at 0.56. Moreover, the “cells showing large LC3B+ puncta” value in [8] is on record as “more than 50%”. Also, in assay [9], the “tumor volume growth vs vehicle control” value is listed as “much slower growth” and the “reduction of average tumor weight at the endpoint” value came to 44.3%. The cell-cycle effect entry in assay [4] is given as “G0/G1 arrest”.
Take `Cc1cc(C)cc(C(=O)OC2CC3CCC(C2)N3C)c1` (stereo not shown) [tropanyl 3,5-dimethylbenzoate]: in assay [1], the “selectivity toward GNS and NS” value is “more than 8 fold”.
Regarding `Cc1cccc(NC(=O)CN2CCC(c3ccccn3)CC2)c1` [A412997], the “block of forskolin-induced cAMP response” value in assay [10] worked out at 31.3%.
As to `CCC(Oc1ccc(Cl)cc1)C(=O)OC1CC2CCC(C1)N2C` (racemic) [(±)-tropanyl-2-(4-chlorophenoxy)butanoate], the “selectivity toward GNS and NS” value in assay [1] is “more than 8 fold”.
On to `CCN(CC)CCCC(C)Nc1ccnc2cc(Cl)ccc12` (stereo not shown) [chloroquine], for which the cell-cycle effect result in assay [4] was “G0/G1 arrest”.
In the case of `Nc1ccc(CCN2CCN(c3cccc(C(F)(F)F)c3)CC2)cc1` [LY-165,163], the “selectivity toward GNS and NS” value in assay [1] was “more than 8 fold”.
`Cc1c(C2CCN(CCc3ccccc3)CC2)noc1-c1ccc(Cl)cc1` [L-741,742]: in assay [1], the “selectivity against GNS compared with NS” value is reported as 8 fold; the “selectivity toward GNS and NS” value is given as “more than 8 fold”; the concentration for half-maximal inhibition (IC50) lay within 1.5 to 6.2 µM. Further, the “lowest combination index (CI) value” in assay [6] stood at 0.28. For the same compound, the “lowest combination index (CI) value” in assay [7] was determined as 0.29. In assay [8], the “cells showing large LC3B+ puncta” value was “more than 50%”. Besides, in assay [9], the “tumor volume growth vs vehicle control” value was “much slower growth” and the “reduction of average tumor weight at the endpoint” value turned out to be 40.9%. Further, in assay [11] (25 mg/kg alone, treatment from 1 week after engraftment), the survival over control result is on record as “modest but significant benefit in survival”. In addition, the “survival compared with TMZ alone” value in assay [11] (25 mg/kg combined with TMZ (25 or 12.5 mg/kg gavage)) is reported as “significantly improved survival”. Further, the cell-cycle effect entry in [4] is on record as “G0/G1 arrest”. In [12], the “neuronal differentiation of NS” value is listed as “dramatically enhanced neuronal differentiation”.

The term IC50 denotes the point on the concentration scale where inhibition reaches its midpoint.

Source of the values: article PMC5968455 (Cancer cell, 2016).
